For data set [1], the species on record is Rattus norvegicus. In words: Antiinflammatory activity against adjuvant induced arthritis in male charles river rats. The format is functional.
The nature of data set [2]: Gastrointestinal safety of a compound relative to indomethacin and piroxicam in rats. The format is ADME, organism-based. The settings on record: rat, in vivo. An outline of the steps:
(§1)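 Male Sprague-Dawley rats (~165 g) received a single oral dose of drug or vehicle. Stomach and small intestine were examined for mucosal lesions under a 10× dissecting microscope in coded, randomized order. Any single lesion counted as positive. TD50 was calculated by the moving-average method.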

For data set [3], the system named is Rattus norvegicus. The data set can be described thus: Safety assessment in car paw assay, po. In kind it is functional.
The species entered for data set [4] is Rattus norvegicus. In words: Activity in the nonestablished adjuvant-induced arthritis model. The format is functional.
The subject of data set [5] is Rattus norvegicus. The data set can be described thus: Safety assessment in adjuvant induced arthritis rat model (AA),day 18,po. In kind it is functional. The following applies: 432 h.
Data set [6] has as its system Rattus norvegicus. The data set can be described thus: Safety assessment in adjuvant induced arthritis rat model (AA),po. In kind it is functional.
The species entered for data set [7] is Rattus norvegicus. In words: Compound was evaluated for 12 day tolerance in long evans rats. In kind it is functional.
Data set [8] is filed under the species Rattus norvegicus. In words: Maximum tolerated dose for 12 days in long evans rats. The format is functional.
Data set [9] in a line: TD50/ED50 value of the compound. The format is functional. An outline of the steps: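 Ratio of the GI lesion TD50 to the established adjuvant arthritis paw ED50, both measured orally in rats.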
Data set [10] can be described thus: Ratio (12-day no effect/AA ED50) of the compound. The format is functional. An outline of the steps: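 Maximum no-effect dose from the 12-day study divided by the adjuvant arthritis ED50. […] Read-outs were mortality, pharmacologic or toxic signs, body and organ weights and gross necropsy.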
The next data set is filed under the species Mus musculus. In words: Effective dose of compound against analgesia was determined by phenylquinone writhing assay. On the technique in general: In writhing tests, fewer writhes than in controls are read as antinociception.
Data set [11] can be described thus: Maximum blood level reached after an dose of 10.6 uM/kg intravenously. In kind it is ADME, organism-based. More on the design: dose 10.6 uM/kg, route intravenous. The settings on record: in vivo, iv.
Data set [12] in a line: Maximum blood level reached at dose of 10.6 uM/kg orally. Also noted: dose 10.6 uM/kg, route oral. The following applies: in vivo, po. The format is ADME, organism-based.
A short description of data set [13]: Elimination half life at dose of 10.6 uM/kg intravenously. The format is ADME, organism-based. The settings on record: in vivo, iv.
A short description of data set [14]: Elimination half life at dose of 10.6 uM/kg orally. The format is ADME, organism-based. The settings on record: in vivo, po.
The nature of data set [15]: Volume of distribution at dose of 10.6 uM/kg intravenously. The format is ADME, organism-based. The settings on record: in vivo, iv.
Data set [16] in a line: Gastrointestinal safety of a compound relative to indomethacin and piroxicam. The format is ADME. A digest of the protocol: as §1
Data set [17] in a line: Maximum blood level reached after an oral dose 14.7 uM/kg oral route. The format is ADME, organism-based. Also noted: dose 14.7 uM/kg, route oral. The settings on record: in vivo.
A short description of data set [18]: Maximum blood level reached after an oral dose of 14.7 uM/kg intravenous route. In kind it is ADME, organism-based. The following applies: in vivo.
Data set [19] in a line: Elimination half life at dose of 14.7 uM/kg intravenous route. The format is ADME, organism-based. The following applies: in vivo.
Data set [20] can be described thus: Volume of distribution at dose of 14.7 uM/kg intravenous route. The settings on record: in vivo. The format is ADME, organism-based.
Data set [21] in a line: Elimination half life at dose of 14.7 uM/kg oral route. The format is ADME, organism-based. The settings on record: in vivo.

Turning to `CS(=O)(=O)c1ccc(-c2[nH]c(S(=O)(=O)O)cc2-c2ccc(F)cc2)cc1.c1ccncc1`, the ED50 in the data set filed under Rattus norvegicus [1] was determined as 12.7 mg/kg.
With `COc1ccc2c(c1)c(CC(=O)O)c(C)n2C(=O)c1ccc(Cl)cc1` [INDOMETHACIN], the ED50 in the data set listed under Rattus norvegicus [1] turned out to be 0.3 mg/kg.
`CC(C)Cc1ccc(C(C)C(=O)O)cc1` (stereo unspecified) [IBUPROFEN]: the ED50 in the data set listed under Rattus norvegicus [1] amounted to 100 mg/kg.
On the same count and under the same terms, for `CS(=O)(=O)c1ccc(-c2[nH]c(I)c(I)c2-c2ccc(F)cc2)cc1` the value was 41.3 mg/kg.
In turn, `CSc1cc(-c2ccc(F)cc2)c(-c2ccc(S(C)(=O)=O)cc2)[nH]1` returned a TD50 in data set [2] of over 414 µmol/kg. The compound further returned an ED30 in the data set with Rattus norvegicus [3] of over 276 µM/kg. For the same compound, the ED50 in the data set listed under Rattus norvegicus [1] was determined as 1.8 mg/kg; in the data set filed under Rattus norvegicus [4], 25 mg/kg; with Rattus norvegicus [5] it was 69.2 µM/kg; with Rattus norvegicus [6], 4.98 µM/kg; in the data set listed under Mus musculus, 46.3 mg/kg. Further, the no-effect dose in the data set listed under Rattus norvegicus [7] is over 99 µM/kg. Further, the Max tolerated dose in the data set listed under Rattus norvegicus [8] is over 199 µM/kg. Further, the TD50/ED50 in [9] is over 83. The Ratio in data set [10] is over 30.
`Cn1c(Br)c(Br)c(-c2ccc(F)cc2)c1-c1ccc(S(C)(=O)=O)cc1`: the ED50 in the data set filed under Rattus norvegicus [1] worked out at 4.16 mg/kg.
With `CS(=O)(=O)c1ccc(-c2[nH]c(C(=O)C(F)(F)F)cc2-c2ccc(F)cc2)cc1`, the ED50 in the data set listed under Rattus norvegicus [1] is 19.4 mg/kg.
For the compound `CS(=O)(=O)c1ccc(-c2[nH]c(Br)c(Br)c2-c2ccc(F)cc2)cc1`, the results for the Cmax in [11] and in data set [12] were 2.8 uM l-1 and 1.5 uM l-1, respectively. Moreover, the values for the half-life in data set [13] and in data set [14] were 29.3 h and 47.5 h, respectively. For the same compound, in data set [15], the Vd (as a rule, a proportionality between amount in the body and measured concentration, not a real space) stood at 4.3 L/kg. For the same compound, the ED50 in the data set listed under Rattus norvegicus [1] was 1.94 mg/kg; with Rattus norvegicus [6] (read-out: ED50), 4.1 µmol/kg. In data set [9], this compound gave a TD50/ED50 of over 113. Also, the TD50 in data set [16] is over 211 µmol/kg.
Consider `CS(=O)(=O)c1ccc(-c2[nH]c(Br)c(Cl)c2-c2ccc(F)cc2)cc1`, for which the ED50 in the data set filed under Rattus norvegicus [1] worked out at 4.28 mg/kg.
`CS(=O)(=O)c1ccc(-c2[nH]c(Cl)c(Cl)c2-c2ccc(F)cc2)cc1`: the ED50 in the data set listed under Rattus norvegicus [1] is 1.5 mg/kg.
Same read-out and setting: in the case of `CC(C)(C)OC(=O)n1c(Br)cc(-c2ccc(F)cc2)c1-c1ccc(S(C)(=O)=O)cc1` it was 31 mg/kg.
With `CS(=O)(=O)c1ccc(-c2[nH]c(Cl)c(Br)c2-c2ccc(F)cc2)cc1`, the ED50 in the data set filed under Rattus norvegicus [1] amounted to 3.4 mg/kg.
Consider `CC(=O)n1c(Br)cc(-c2ccc(F)cc2)c1-c1ccc(S(C)(=O)=O)cc1`, for which, in the data set listed under Rattus norvegicus [1], the ED50 is 36.2 mg/kg.
Turning to `CS(=O)(=O)c1ccc(-c2[nH]c(C#N)cc2-c2ccc(F)cc2)cc1`, the Cmax in [17] is 2.9 uM l-1; in [18] it was 4.1 uM l-1. Further, the results for the half-life in [19] and in data set [21] were 13.7 h and 17.3 h, respectively. Also, the Vd in data set [20] amounted to 5.7 L/kg. The ED50 worked out at 1.3 mg/kg in the data set filed under Rattus norvegicus [1] and 3.82 µmol/kg in the data set with Rattus norvegicus [6] (read-out: ED50). For the same compound, the TD50/ED50 in data set [9] is over 100. This compound also displayed a TD50 in data set [16] of over 381 µmol/kg.
Regarding `CS(=O)(=O)c1ccc(-c2[nH]c(I)cc2-c2ccc(F)cc2)cc1`, the ED50 in the data set listed under Rattus norvegicus [1] came to 22 mg/kg.

Source of the values: ChEMBL document CHEMBL1127690, “Antiinflammatory 4,5-diarylpyrroles: synthesis and QSAR” (J Med Chem, 1994).
